Columns and labels:
Assay type in all cases: ADME
[1] = molecular target: T1, Solute carrier family 15 member 1 (Mus musculus, UniProt Q9JIP7); assay: Drug uptake in Pichia pastoris GS115 expressing mouse recombinant PEPT1 at 5 uM after 30s by dual-channel liquid scintillation counting analysis in presence of glycine relative to control; conditions: in vivo, 0.5 min
T1 sequence (Q9JIP7 whole entry): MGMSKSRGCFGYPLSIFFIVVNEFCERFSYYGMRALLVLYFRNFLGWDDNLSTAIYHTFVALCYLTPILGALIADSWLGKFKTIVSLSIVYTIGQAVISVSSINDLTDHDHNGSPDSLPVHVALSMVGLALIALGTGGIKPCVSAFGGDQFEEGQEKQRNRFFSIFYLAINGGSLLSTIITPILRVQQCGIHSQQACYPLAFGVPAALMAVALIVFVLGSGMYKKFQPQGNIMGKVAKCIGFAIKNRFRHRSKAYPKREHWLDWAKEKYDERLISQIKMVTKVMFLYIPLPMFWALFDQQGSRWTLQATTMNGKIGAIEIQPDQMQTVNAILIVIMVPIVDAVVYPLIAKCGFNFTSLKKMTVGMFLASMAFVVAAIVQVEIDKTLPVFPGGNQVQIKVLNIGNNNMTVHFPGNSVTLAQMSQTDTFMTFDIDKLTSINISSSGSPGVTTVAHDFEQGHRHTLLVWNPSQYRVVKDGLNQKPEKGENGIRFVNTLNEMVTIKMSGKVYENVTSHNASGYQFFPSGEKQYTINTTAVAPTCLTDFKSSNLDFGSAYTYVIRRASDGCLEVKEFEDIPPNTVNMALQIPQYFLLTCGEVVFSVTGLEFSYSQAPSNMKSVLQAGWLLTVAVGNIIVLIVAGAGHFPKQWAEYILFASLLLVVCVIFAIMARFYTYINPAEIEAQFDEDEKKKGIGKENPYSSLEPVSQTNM
Method in brief: (§1)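 [3H]GlySar 5.0 µM final, 30-s uptake at 24°C in 100 mM potassium phosphate pH 6.5, with or without a potential inhibitor at 10 mM. Cells are methanol-induced transformants. Values are vector-subtracted and expressed as percent of buffer control. Mean ± SE (n=3). ANOVA with Dunnett's test.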

[2] = molecular target: T2, Solute carrier family 15 member 1 (Rattus norvegicus, UniProt P51574); assay: Drug uptake in Pichia pastoris GS115 expressing rat recombinant PEPT1 at 5 uM after 30s by dual-channel liquid scintillation counting analysis in presence of cephapirin relative to control; conditions: 0.5 min
T2 sequence (P51574 whole entry): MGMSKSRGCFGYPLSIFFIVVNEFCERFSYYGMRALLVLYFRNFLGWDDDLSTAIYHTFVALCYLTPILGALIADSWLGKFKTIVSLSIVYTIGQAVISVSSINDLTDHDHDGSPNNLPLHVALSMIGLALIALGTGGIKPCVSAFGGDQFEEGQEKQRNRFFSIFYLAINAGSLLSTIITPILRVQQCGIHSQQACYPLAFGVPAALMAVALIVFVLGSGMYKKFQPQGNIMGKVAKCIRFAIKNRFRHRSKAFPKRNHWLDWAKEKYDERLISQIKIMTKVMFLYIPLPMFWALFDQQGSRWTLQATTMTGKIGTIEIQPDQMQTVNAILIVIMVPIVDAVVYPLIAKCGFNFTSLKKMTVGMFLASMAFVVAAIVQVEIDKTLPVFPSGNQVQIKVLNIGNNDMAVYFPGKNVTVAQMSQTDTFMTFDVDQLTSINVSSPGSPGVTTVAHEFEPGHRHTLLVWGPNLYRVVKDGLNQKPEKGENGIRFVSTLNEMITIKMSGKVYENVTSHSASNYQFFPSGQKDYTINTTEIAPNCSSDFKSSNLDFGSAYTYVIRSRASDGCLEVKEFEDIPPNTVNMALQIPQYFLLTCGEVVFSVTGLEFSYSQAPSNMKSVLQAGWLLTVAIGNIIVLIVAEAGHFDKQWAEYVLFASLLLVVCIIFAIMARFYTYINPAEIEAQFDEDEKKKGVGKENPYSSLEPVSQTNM
Method in brief: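 Rat PEPT1 (pPIC3.5K-rPept1) in GS115 His+Mut+ transformant, methanol-induced 20-24 hr in BMMY at 30°C, washed into 100 mM potassium phosphate pH 6.5. [3H]GlySar final 5.0 µM with inhibitor at 10 mM, 30 sec at 24°C. Counts taken by liquid scintillation after 24 hr standing. Values are vector-subtracted and given as % of buffer control. Mean ± SE, n=3.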

[3] = molecular target: T1, Solute carrier family 15 member 1; assay: Drug uptake in Pichia pastoris GS115 expressing mouse recombinant PEPT1 at 5 uM after 30s by dual-channel liquid scintillation counting analysis in presence of TEA relative to control; conditions: 0.5 min; method in brief: as §1

Drug uptake [1]: 104%
Drug uptake [2]: 122%
Drug uptake [3]: 83.7%
Compound: [3H]C(C(=O)O)N(C)C(=O)CN (stereo not drawn)

Reference: ChEMBL document CHEMBL3526053, “Species-dependent uptake of glycylsarcosine but not oseltamivir in Pichia pastoris expressing the rat, mouse, and human intestinal peptide transporter PEPT1” (Drug Metab Dispos, 2012)
